Source: PMC4065302 (Diabetes Therapy, 2014)

What was measured:
[1] = acidic pH; no reference given; cited from earlier work
[2] = Serum IAsp and IDeg pharmacokinetics; assay type: in vivo, human
In short: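 Subcutaneous abdominal dosing in T1DM subjects: insulin degludec 0.42 U/kg daily Days 1–5, insulin degludec/insulin aspart 0.6 U/kg on Day 6. Aspart was sampled predose to 12 h on Day 6. Degludec was sampled predose on Days 1–5, then to 48 h, plus 72, 96 and 120 h. Serum levels were measured by validated analyte-specific ELISAs; full analysis set n = 22.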

[3] = system: subjects with type 1 diabetes mellitus; experiment: Safety and tolerability monitoring; assay type: in vivo, human; details: 22 subjects
In short: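 Adults 18–65 y with T1DM on insulin ≥12 months. Regimen: insulin degludec 0.42 U/kg s.c. once daily (~8 p.m.) Days 1–5, then single insulin degludec/insulin aspart 0.6 U/kg s.c. on Day 6, with bolus insulin aspart as needed. Monitored: treatment-emergent AEs, confirmed hypoglycemia (severe per ADA, or plasma glucose <3.1 mmol/L or blood glucose <2.8 mmol/L), physical exam, vital signs, ECG, labs. Summarized descriptively.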

[4] = cited from earlier work
[5] = while IDeg steady state was being attained (Days 1-5)

## Insulin glargine
[1]
  pH at which soluble: 4

## insulin aspart [IAsp]
[2]; mean, n = 22, serum, ELISA, IDegAsp 0.6 U/kg s.c. (0.18 U/kg IAsp), Day 6
  AUCIAsp,0–12h (total serum exposure of IAsp in IDegAsp): 1,087 pmol h/L
[2]; median, n = 22, serum, ELISA, IDegAsp 0.6 U/kg s.c., Day 6
  t max,IAsp: 1.33 h

## insulin degludec [IDeg]
[3]; during the trial, s.c. administration
  injection site reactions: No injection site reactions
[3]; following subcutaneous administration
  treatment-emergent changes in clinical laboratory parameters, vital signs, physical examination or ECG: no significant treatment-emergent changes
[3]; [5]
  confirmed hypoglycemic episodes: 22 episodes
  subjects with confirmed hypoglycemic episodes: 13 subjects
[2]; once-daily IDeg 0.42 U/kg s.c.
  time to clinical steady state: 2 to 3 days
[4]
  duration of action: exceeding 42 h
[4]; no reference given
  half-life: > 24 h
